Laboratory results reported in ChEMBL document CHEMBL1121599, “Synthesis and analgesic activity of some 5-(4-hydroxyphenyl)-2-azabicyclo[3.2.1]octanes” (J Med Chem, 1980).

How the values were obtained:
Mus musculus [1] = experiment: Tested in vivo for the analgesic activity by measuring the delay in response to noxious heat stimuli (D'Amour-Smith tail-flick method) in mice upon subcutaneous administration; assay type: functional; settings: sc
Method in brief: (§1)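 Compounds were given as racemic hydrobromide salts. The vehicle, also used as the control in both the tail-flick and the phenylquinone writhing tests, was distilled water with a few drops of Tween 80.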

Mus musculus [2] = experiment: Tested in vivo for the analgesic activity by measuring the inhibition of phenyl-p-quinone- induced writhing (PQW) in mice upon subcutaneous administration; 0.20-0.36; assay type: functional; settings: sc; method in brief: as §1
Opioid receptor = Opioid receptor (Rattus norvegicus, UniProt P33533+P34975+P33535); experiment: Tested for In vitro binding constant for Opioid receptors by measuring the inhibition of stereospecific binding of [3H]naloxone in rat brain homogenates; assay type: tissue-based
Mus musculus [3] = experiment: Tested in vivo for the analgesic activity by measuring the inhibition of phenyl-p-quinone- induced writhing (PQW) in mice upon subcutaneous administration; 2.1-2.9; assay type: functional; settings: sc; method in brief: as §1
Mus musculus [4] = experiment: Tested in vivo for the analgesic activity by measuring the delay in response to noxious heat stimuli (D'Amour-Smith tail-flick method) in mice upon subcutaneous administration; 7.4-24.4; assay type: functional; settings: sc; method in brief: as §1
Mus musculus [5] = species on record: Mus musculus; experiment: animal or person; settings: sc
Mus musculus [6] = experiment: Tested in vivo for the analgesic activity by measuring the inhibition of phenyl-p-quinone- induced writhing (PQW) in mice upon subcutaneous administration; 2.6-3.4; assay type: functional; settings: sc; method in brief: as §1
Mus musculus [7] = experiment: Tested in vivo for the analgesic activity by measuring the inhibition of phenyl-p-quinone- induced writhing (PQW) in mice upon subcutaneous administration; 7.2-21.9; assay type: functional; settings: sc; method in brief: as §1
Mus musculus [8] = experiment: Tested in vivo for the analgesic activity by measuring the inhibition of phenyl-p-quinone- induced writhing (PQW) in mice upon subcutaneous administration; 3.2-4.4; assay type: functional; settings: sc; method in brief: as §1
Mus musculus [9] = experiment: Tested in vivo for the analgesic activity by measuring the inhibition of phenyl-p-quinone- induced writhing (PQW) in mice upon subcutaneous administration; 2.2-2.7; assay type: functional; settings: sc; method in brief: as §1

## O=C(CCCN1CCC2(c3ccc(O)cc3)CCC1C2)c1ccc(F)cc1 (stereo not drawn)
Mus musculus [1]
  ED50: > 25 mg/kg
Mus musculus [2]
  ED50: 0.27 mg/kg
Opioid receptor
  IC50: 0.268 µM

## CC(C)=CCN1CC[C@]2(C)c3cc(O)ccc3C[C@H]1[C@H]2C [(+)-PENTAZOCINE]
Mus musculus [3]
  ED50: 2.4 mg/kg
Mus musculus [4]
  ED50: 14.6 mg/kg

## CN1CC[C@]23c4c5ccc(O)c4O[C@H]2[C@@H](O)C=C[C@H]3[C@H]1C5 [MORPHINE]
Mus musculus [5]
  ED50: 0.68 mg/kg

## Oc1ccc(C23CCC(C2)N(CC2CC2)CC3)cc1 (stereo not drawn)
Mus musculus [1]
  ED50: > 25 mg/kg
Mus musculus [6]
  ED50: 3 mg/kg
Opioid receptor
  IC50: 2.78 µM

## CN1CCC2(c3ccc(O)cc3)CCC1C2 (stereo not drawn)
Mus musculus [7]
  ED50: 10.8 mg/kg
Mus musculus [1]
  ED50: > 25 mg/kg
Opioid receptor
  IC50: 7.29 µM

## CCCN1CCC2(c3ccc(O)cc3)CCC1C2 (stereo not drawn)
Mus musculus [8]
  ED50: 3.7 mg/kg
Mus musculus [1]
  ED50: > 25 mg/kg
Opioid receptor
  IC50: 6.98 µM

## Oc1ccc(C23CCC(C2)N(CCc2ccccc2)CC3)cc1 (stereo not drawn)
Mus musculus [1]
  ED50: > 25 mg/kg
Opioid receptor
  IC50: 0.34 µM
Mus musculus [9]
  ED50: 2.5 mg/kg
